Laboratory results published in ChEMBL document CHEMBL5150051, “Identification and Characterization of a Novel Indoleamine 2,3-Dioxygenase 1 Protein Degrader for Glioblastoma” (J Med Chem, 2022).
pEC50: −log10 of the molar value. Activity calls are given as the source filed them. The rule behind the calls is not given here.

Tests used:
[1] = Cmax in C57BL/6 mouse brain at 25 mg/kg, ip; format: ADME, organism-based; design: dose 25 mg/kg, route ip
[2] = target: T1, Protein cereblon/Indoleamine 2,3-dioxygenase 1 (Homo sapiens, UniProt P14902+Q96SW2); assay: Protac activity at IDO1/CRBN in IFNgamma-stimulated human GBM6 cells assessed as IDO1 degradation measured after 24 hrs by Western blotting analysis; format: cell-based; settings: dose 0.1-10 µM, DDE = dose-dependent effect
Target sequence in this assay (P14902 whole entry, looked up): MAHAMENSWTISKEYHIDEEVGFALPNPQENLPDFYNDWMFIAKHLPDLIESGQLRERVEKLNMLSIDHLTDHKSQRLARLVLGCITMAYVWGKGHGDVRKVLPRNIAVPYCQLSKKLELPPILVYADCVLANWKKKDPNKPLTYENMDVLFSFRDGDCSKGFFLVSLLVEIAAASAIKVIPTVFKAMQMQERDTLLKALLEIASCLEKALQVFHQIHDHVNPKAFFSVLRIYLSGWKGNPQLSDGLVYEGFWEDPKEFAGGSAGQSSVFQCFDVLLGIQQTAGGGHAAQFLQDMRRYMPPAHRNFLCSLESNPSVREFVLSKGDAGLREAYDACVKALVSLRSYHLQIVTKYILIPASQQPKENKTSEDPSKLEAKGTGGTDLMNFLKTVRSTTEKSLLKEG
Target sequence in this assay (Q96SW2 whole entry, looked up): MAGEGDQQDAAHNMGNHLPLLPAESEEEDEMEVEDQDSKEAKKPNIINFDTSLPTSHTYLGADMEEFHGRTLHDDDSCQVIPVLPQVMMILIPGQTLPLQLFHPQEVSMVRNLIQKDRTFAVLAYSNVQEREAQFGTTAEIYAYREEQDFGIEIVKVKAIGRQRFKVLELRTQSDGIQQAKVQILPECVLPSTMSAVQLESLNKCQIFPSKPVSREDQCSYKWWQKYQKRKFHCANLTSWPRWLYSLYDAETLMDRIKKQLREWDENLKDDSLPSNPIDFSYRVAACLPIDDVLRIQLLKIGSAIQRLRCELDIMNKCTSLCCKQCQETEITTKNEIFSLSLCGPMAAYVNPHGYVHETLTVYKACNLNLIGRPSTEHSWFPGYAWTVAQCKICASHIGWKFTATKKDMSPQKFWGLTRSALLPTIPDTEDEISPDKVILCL

[3] = target: T1, Protein cereblon/Indoleamine 2,3-dioxygenase 1; assay: Protac activity at CRBN/IDO1-HA expressed in human U87 cells assessed as IDO1 degradation in intracellular cytoplasmic compartment measured at 1 to 10 uM after 24 hrs by Western blotting analysis; format: subcellular; settings: Cytoplasm, dose 1-10 µM
Target sequence in this assay (P14902 whole entry, looked up): as the sequence (P14902 whole entry, looked up) above
Target sequence in this assay (Q96SW2 whole entry, looked up): as the sequence (Q96SW2 whole entry, looked up) above

[4] = Toxicity in C57BL/6 mouse assessed as mortality at 100 mg/kg, ip treated 5 days/week for 3 weeks; format: organism-based; settings: in vivo, 504 h
[5] = target: T1, Protein cereblon/Indoleamine 2,3-dioxygenase 1; assay: Protac activity at IDO1/CRBN in IFNgamma-stimulated human GBM43 cells assessed as IDO1 degradation by measuring decrease in protein level measured after 24 hrs by Western blotting analysis; format: cell-based; settings: GBM, dose 0.1-10 µM, DDE = dose-dependent effect
Outline: (§1)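 GBM43 cells stimulated with 50 ng/mL human IFNγ for 24 h, then treated across 0.01 to 30 μM for 24 h. IDO1 was quantified by western blot densitometry as percent of IFNγ-induced untreated level. DC50 came from the dose-response curve; n = 3 independent experiments, mean ± SEM.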
Target sequence in this assay (P14902 whole entry, looked up): as the sequence (P14902 whole entry, looked up) above
Target sequence in this assay (Q96SW2 whole entry, looked up): as the sequence (Q96SW2 whole entry, looked up) above

[6] = Half life in C57BL/6 mouse plasma at 25 mg/kg, ip; format: ADME, organism-based
[7] = target: T1, Protein cereblon/Indoleamine 2,3-dioxygenase 1; assay: Protac activity at IDO1/CRBN in IFNgamma-stimulated human KNS-42 cells assessed as IDO1 degradation measured after 24 hrs by Western blotting analysis; format: cell-based; settings: dose 0.1-10 µM, DDE = dose-dependent effect
Target sequence in this assay (P14902 whole entry, looked up): as the sequence (P14902 whole entry, looked up) above
Target sequence in this assay (Q96SW2 whole entry, looked up): as the sequence (Q96SW2 whole entry, looked up) above

[8] = target: Indoleamine 2,3-dioxygenase 1 (Homo sapiens, UniProt P14902); assay: Binding affinity to IDO1 (unknown origin) assessed as binary complex stability by measuring half-life by bio-layer interferometry assay
[9] = target: T1, Protein cereblon/Indoleamine 2,3-dioxygenase 1; assay: Protac activity at IDO1/CRBN in human U87 cells assessed as IDO1 degradation at 10 uM measured after compound washout by Western blotting analysis relative to control; format: cell-based
Outline: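 U87 cells exposed to PROTAC for 24 h, after which compound was fully withdrawn from the medium and culture continued without it for up to 48 h. IDO1 levels then assessed by western blot.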
Target sequence in this assay (P14902 whole entry, looked up): as the sequence (P14902 whole entry, looked up) above
Target sequence in this assay (Q96SW2 whole entry, looked up): as the sequence (Q96SW2 whole entry, looked up) above

[10] = target: T1, Protein cereblon/Indoleamine 2,3-dioxygenase 1; assay: Protac activity at CRBN/IDO1 in IFNgamma-stimulated human CD18 cells assessed as decrease in kynurenine level at 10 uM measured after 24 hrs by Ehrlich's test; format: cell-based; settings: CD18 cell
Target sequence in this assay (P14902 whole entry, looked up): as the sequence (P14902 whole entry, looked up) above
Target sequence in this assay (Q96SW2 whole entry, looked up): as the sequence (Q96SW2 whole entry, looked up) above

[11] = target: T1, Protein cereblon/Indoleamine 2,3-dioxygenase 1; assay: Protac activity at IDO1/CRBN in IFNgamma-stimulated human GBM43 cells assessed as IDO1 degradation by measuring decrease in protein level measured at 10 uM for 16 to 96 hrs by Western blotting analysis; format: cell-based; settings: GBM43 cell, time 16-96 hrs
[12] = target: T1, Protein cereblon/Indoleamine 2,3-dioxygenase 1; assay: Protac activity at CRBN/IDO1-HA expressed in human U87 cells assessed as IDO1 degradation measured at 1 to 10 uM after 24 hrs by Western blotting analysis; format: cell-based; settings: dose 1-10 µM
[13] = target: T1, Protein cereblon/Indoleamine 2,3-dioxygenase 1; assay: Protac activity at CRBN/IDO1 in IFNgamma-stimulated human PC-3 cells assessed as decrease in kynurenine level at 10 uM measured after 24 hrs by Ehrlich's test; format: cell-based
Mus musculus = assay: In vivo Protac activity at IDO1/CRBN in GL261 cells expressing mIDO1 cDNA mouse model assessed as decrease in IDO1 protein level in tumor measured at 25 mg/kg, ip
[14] = target: T1, Protein cereblon/Indoleamine 2,3-dioxygenase 1; assay: Protac activity at IDO1/CRBN in IFNgamma-stimulated human U87 cells assessed as IDO1 degradation by measuring decrease in protein level measured at 10 uM continuous upto 72 hrs by Western blotting analysis; settings: U87 cell
[15] = target: T1, Protein cereblon/Indoleamine 2,3-dioxygenase 1; assay: Protac activity at CRBN/IDO1 in 50 ng/mL IFNgamma-stimulated human U87 cells assessed as IDO1 degradation by measuring decrease in protein level measured at 0.1 to 10 uM after 24 hrs by Western blotting analysis; settings: dose 0.1-10 µM
[16] = target: T1, Protein cereblon/Indoleamine 2,3-dioxygenase 1; assay: Protac activity at CRBN/IDO1-FLAG expressed in human U87 cells assessed as IDO1 degradation at 10 uM measured in presence of IDO1 inhibitor BGB-7204 by immunoprecipitated ubiquitination assay; format: cell-based
[17] = target: T1, Protein cereblon/Indoleamine 2,3-dioxygenase 1; assay: Protac activity at IDO1/CRBN in IFNgamma-stimulated human GBM43 cells assessed as IDO1 degradation measured after 24 hrs by Western blotting analysis; format: cell-based, GBM43 cell; outline: as §1
[18] = Toxicity in C57BL/6 mouse assessed as body weight change at 10 to 100 mg/kg, ip treated 5 days/week for 3 weeks; format: organism-based; settings: in vivo, 504 h, dose 10-100 mg/kg
Outline: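 Male C57BL/6 mice dosed ip with vehicle or compound at 10, 25, 50 or 100 mg/kg, 5 days/week for 3 weeks. Body weight recorded every 2–3 days. n = 3 mice/dose, mean ± SEM.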

[19] = Cmax in C57BL/6 mouse plasma at 25 mg/kg, ip; format: ADME, organism-based; design: dose 25 mg/kg, route ip
[20] = target: T1, Protein cereblon/Indoleamine 2,3-dioxygenase 1; assay: Protac activity at IDO1/CRBN in IFNgamma-stimulated human DIPG007 cells assessed as IDO1 degradation measured after 24 hrs by Western blotting analysis; format: cell-based; settings: HSJD-DIPG-007, dose 0.1-10 µM, DDE = dose-dependent effect
[21] = target: T1, Protein cereblon/Indoleamine 2,3-dioxygenase 1; assay: Protac activity at CRBN/IDO1 in IFNgamma-stimulated human GBM43 cells assessed as decrease in kynurenine level measured after 24 hrs by Ehrlich's test; format: cell-based; settings: GBM43 cell, DDE = dose-dependent effect
Outline: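 U87 or GBM43 cells given compound together with 50 ng/mL IFNγ for 24 h. Supernatant kynurenine was measured with Ehrlich's reagent. Cells cultured without IFNγ served as control.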

[22] = target: T1, Protein cereblon/Indoleamine 2,3-dioxygenase 1; assay: Protac activity at IDO1/CRBN in IFNgamma-stimulated human PBMC cells isolated form non-GBM patient assessed as IDO1 degradation by measuring decrease in intracellular protein level measured after 24 hrs by Western blotting analysis; format: cell-based; settings: DDE = dose-dependent effect
[23] = target: T1, Protein cereblon/Indoleamine 2,3-dioxygenase 1; assay: Protac activity at IDO1/CRBN in IFNgamma-stimulated human U87 cells assessed as IDO1 degradation by measuring decrease in protein level measured after 24 hrs by Western blotting analysis; format: cell-based; settings: dose 0.1-10 µM, DDE = dose-dependent effect
Outline: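 U87 cells given human IFNγ 50 ng/mL for 24 h to induce IDO1, then PROTAC over a dose range starting at 0.01 μM and rising to 30 μM for 24 h. Western blot read-out. IDO1 band densitometry normalized to untreated samples and fitted to give DC50, the concentration giving 50% IDO1 degradation. n = 3 independent experiments, mean ± SEM.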

[24] = target: T1, Protein cereblon/Indoleamine 2,3-dioxygenase 1; assay: Protac activity at CRBN/IDO1-FLAG expressed in human U87 cells assessed as IDO1 degradation measured at 1 to 10 uM after 24 hrs by Western blotting analysis; format: cell-based; settings: dose 1-10 µM
[25] = Drug uptake in C57BL/6 mouse intestine at 50 mg/kg, ip treated 5 days/week for 3 weeks by LC/MS/MS analysis; format: ADME, organism-based; settings: in vivo, 504 h

Sequence of Indoleamine 2,3-dioxygenase 1 (P14902 whole entry, looked up): as the sequence (P14902 whole entry, looked up) above

Compound: C[C@@H](C(=O)Nc1ccc(OC2CCN(C(=O)CCOCCOCCNc3cccc4c3C(=O)N(C3CCC(=O)NC3=O)C4=O)CC2)cc1)[C@H]1CC[C@@H](c2ccnc3ccc(F)cc32)CC1 (some centres not stated)
- Cmax [1]: 2 µM
- Activity [2]: Dde
- Activity [3]: Active
- Activity [4]: Toxic
- Activity [5]: Dde
- half-life [6]: 2.5 h
- Activity [7]: Dde
- T1/2 [8]: 16 s
- Activity [9]: Active
- inhibition [10]: Active
- Activity [11]: Active
- Activity [12]: Active
- inhibition [13]: Active
- Activity (Mus musculus): Active
- Activity [14]: Active
- Activity [15]: Active
- Activity [16]: Active
- pEC50 [17]: 6.26
- Activity ([17]; GBM43 cell, dose 1-10 µM, DDE = dose-dependent effect): Dde
- Activity [18]: Non-Toxic
- Cmax [19]: 365 µM
- Activity [20]: Dde
- inhibition [21]: Dde
- Activity [22]: Dde
- Activity [23]: Dde
- Activity [24]: Active
- Drug uptake [25]: Active
